The text below walks through data of ChEMBL document CHEMBL1156197, “Design, synthesis and evaluation of novel 2-thiophen-5-yl-3H-quinazolin-4-one analogues as inhibitors of transcription factors NF-kappaB and AP-1 mediated transcriptional activation: Their possible utilization as anti-inflammatory and anti-cancer agents” (Bioorg Med Chem, 2010).

The term inhibition denotes the change of the read-out against control, counted positive when it falls. For orientation: IC50 means the concentration needed to halve the response being measured.

One data set deals with Rattus norvegicus. Kind of data set: Antiinflammatory activity against carrageenan-induced paw edema in Sprague-Dawley rat assessed as reduction in paw volume at 50 mg/kg, po dosed 1 hr before carrageenan challenge measured after 3 hrs by plethysmometry. The class given is functional. Also noted: scale not given: the % may be the effect or the level left. Background: Carrageenan injected into the paw causes an acute inflammation.

In data set [1] the target is Transcription factor Jun (Homo sapiens) (UniProt P05412). Kind of data set: Inhibition of AP-1 expressed in HEK293 cells assessed as PMA-stimulated transcriptional activation at 10 uM treated 24 hrs before PMA challenge measured after 20 to 24 hrs by luciferase reporter gene assay. The class given is cell-based. Summed up:
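HEK-293 cells stably carrying a minimal-promoter luciferase construct with tandem AP-1 elements (TGACTAA) were plated at 5 × 10⁴ cells/well and held 24 h at 37 °C in 5% CO₂. Compounds in 0.1% DMSO (10 µM–1 nM) were added to replicate wells for 24 h. Cells were then stimulated with PMA for 20–24 h and read with Bright-Glo luminescence. Mean RLU was normalized to the maximal control; IC50 came from a six-point dose response.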
On the technique in general: A reporter such as luciferase makes a cellular process visible.

In a further data set the test system is PC-3. The data set can be described thus: Cytotoxicity against human PC3 cells. It is filed as functional, cell-based.
The subject of the next data set is TCC-SUP. Kind of data set: Cytotoxicity against human TCCSUP cells. It is filed as functional, cell-based.
For data set [2], the system named is HEK293. Kind of data set: Inhibition of NF-kappaB expressed in HEK293 cells assessed as inhibition of TNF-alpha-stimulated transcriptional activation at 10 uM treated 24 hrs before TNFalpha challenge measured after 20 to 24 hrs by luciferase reporter gene assay. It is filed as cell-based. A digest of the protocol:
(§1)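 Compounds in 0.1% DMSO (10 µM–1 nM) were added to replicate wells for 24 h. Cells were then stimulated with TNF-α for 20–24 h and read with Bright-Glo luciferase. Mean RLU was normalized to the maximal control; IC50 came from a six-point dose response.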

Data set [3] concerns HEK293. The data set can be described thus: Cytotoxicity against TNF-alpha-stimulated HEK293 cells at 10 uM treated 24 hrs before TNFalpha challenge measured after 20 to 24 hrs. The class given is cell-based. The conditions noted are these: human, hek293, 10 µM.
The subject of a further data set is Mus musculus. The data set can be described thus: Inhibition of LPS-stimulated NF-kappaB activation in transgenic FVB mouse assessed as decrease in NF-kappaB activity at 50 mg/kg, po QD for 3 days before LPS challenge measured after 3 hrs by bioluminescence based luciferase reporter gene assay relative to control. It is filed as functional. Also noted: scale not given: the % may be the effect or the level left.

The subject of a further data set is LNCaP. The data set can be described thus: Cytotoxicity against human LNCAP cells. The class given is functional, cell-based.
Data set [4] is described as follows: Inhibition of NF-kappaB expressed in HEK293 cells assessed as inhibition of TNF-alpha-stimulated transcriptional activation treated 24 hrs before TNFalpha challenge measured after 20 to 24 hrs by luciferase reporter gene assay. It is filed as cell-based. Summed up: as §1

Active and inactive are the calls of the source. The calls are words filed in the database; no cut-off is given here.

Sequence of Transcription factor Jun (Homo sapiens) (P05412 whole entry): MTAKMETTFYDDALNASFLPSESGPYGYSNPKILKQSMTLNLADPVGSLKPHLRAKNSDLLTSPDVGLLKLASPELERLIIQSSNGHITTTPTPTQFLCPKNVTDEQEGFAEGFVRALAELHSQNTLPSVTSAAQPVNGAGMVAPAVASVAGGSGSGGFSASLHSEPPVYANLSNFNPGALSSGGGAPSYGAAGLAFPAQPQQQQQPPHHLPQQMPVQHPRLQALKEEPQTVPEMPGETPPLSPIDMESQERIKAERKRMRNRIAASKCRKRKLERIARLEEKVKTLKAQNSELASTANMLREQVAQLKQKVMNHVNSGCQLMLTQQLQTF

Regarding `CC(=O)c1ccc(-n2c(-c3cc(-c4ccncc4)c(N4CCOCC4)s3)nc3ccccc3c2=O)cc1`, the Activity with Rattus norvegicus is 81%; in the data set with HEK293 [3], “Non-toxic”; with Mus musculus it was 43%. Also, the inhibition in data set [1] is 84%; in the data set with HEK293 [2] it was 66%. In addition, the outcome in the data set on PC-3, in the data set on TCC-SUP and in the data set with LNCaP was Active. In [4], the IC50 amounted to 10 µM.
